High-throughput results as filed in PubChem.
LEDGF integ inh – blocks HIV-1 LEDGF/p75-dependent DNA integration. TR-FRET IN-LEDGF/p75 DNA integration, Eu/Cy5. inhibition, % at 3.7 µM. 0.64% of 370,000 active. AID 743269;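 active = inhibition above the screen-wide mean plus 3 SD, cut at about 13% in these data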;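 note: signal is the Cy5 over europium emission ratio at 671 and 618 nm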
TCR CD3 inh – blocks the human TCR-CD3 interaction; TAMRA-labeled TCR probe fluorescence, biochemical; inhibition, % at 9.4 µM; 0.37% of 360,000 active; in the data active = inhibition above about 19%;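 note: recombinant mutant TCR 2C K166C tagged with TAMRA read by polarization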
TDP2 absorb – TDP2 (human) inhibition, absorbance primary screen; O95551; recombinant TDP2, T5PNP hydrolysis, p-nitrophenol absorbance 415 nm; inhibition, % at 12.8 µM; 0.34% of 370,000 active; AID 720702;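 active = inhibition above the mean of all tested compounds plus 3 SD, set per campaign, cut at about 25% in these data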
Target sequence (O95551 whole entry, looked up): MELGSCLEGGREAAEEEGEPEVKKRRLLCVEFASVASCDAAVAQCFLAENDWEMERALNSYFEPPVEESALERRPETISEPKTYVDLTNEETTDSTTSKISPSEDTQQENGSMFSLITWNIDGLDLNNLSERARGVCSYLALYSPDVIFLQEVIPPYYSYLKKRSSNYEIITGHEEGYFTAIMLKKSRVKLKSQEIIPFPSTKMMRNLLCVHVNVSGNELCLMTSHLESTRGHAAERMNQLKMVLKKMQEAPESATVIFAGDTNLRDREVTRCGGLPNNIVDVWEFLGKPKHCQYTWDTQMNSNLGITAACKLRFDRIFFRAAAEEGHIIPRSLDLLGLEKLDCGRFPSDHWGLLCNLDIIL
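Test system: Human TDP2 enzyme | Reagent: 5 mM T5PNP | Compound dosing: 12.8 µM single point, 1% DMSO | Incubation: Enzyme reaction with compound for 2 h at 37 °C | Technique: p-Nitrophenol epi absorbance | Read-out: % inhibition relative to enzyme-containing and enzyme-free wells | Benchmarks: High control without enzyme, low control DMSO plus TDP2 | Replicates: Singlicate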
ABHD4 inh – inhibits mouse alpha/beta hydrolase domain 4; Q8VD66; purified mABHD4, FP-Rh probe fluorescence polarization; inhibition, % at 8.92 µM; 0.54% of 370,000 active; AID 720543;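 active = inhibition exceeding the mean over every tested compound plus 3 SD, cut at about 30% in these data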
Target sequence (Q8VD66 whole entry, looked up, the tested form may be a part): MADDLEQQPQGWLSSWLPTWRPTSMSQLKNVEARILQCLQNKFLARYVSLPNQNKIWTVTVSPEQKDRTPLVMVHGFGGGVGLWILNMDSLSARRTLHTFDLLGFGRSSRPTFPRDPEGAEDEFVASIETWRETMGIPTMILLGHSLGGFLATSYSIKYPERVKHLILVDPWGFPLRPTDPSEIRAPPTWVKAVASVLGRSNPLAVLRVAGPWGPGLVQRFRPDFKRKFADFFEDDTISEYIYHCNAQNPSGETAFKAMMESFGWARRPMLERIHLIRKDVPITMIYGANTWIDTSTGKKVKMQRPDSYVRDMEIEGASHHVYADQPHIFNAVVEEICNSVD
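Material: mouse ABHD4 enzyme, wild type; Benchmarks: S159A mutant high control, sample median low control; Buffer or medium: HEPES pH 7.0, NaCl, Pluronic buffer; Signal: fluorescence polarization; Read-out: percent inhibition of probe binding, normalized to plate controls; Timing: pre-incubation 45 min, probe exposure 60 min, at 25 °C; Dosing: 8.92 µM, single dose.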
HTRA1 inhibitor – HTRA1 (human) protease inhibition. Q92743. recombinant HTRA1, FP-rhodamine activity-based probe, fluorescence polarization. 0.5% of 340,000 active. inhibition, % at 5.96 µM; in the data active = inhibition above about 36%
SIAE inh – blocks human sialic acid acetylesterase; SIAE FP-Rh probe binding, fluorescence polarization; Q9HAT2; 0.69% of 370,000 active; AID 1053197; inhibition, % at 9.66 µM;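 active = inhibition above a cutoff: mean of compounds within the control limits plus 3 SD of those, cut at about 17% in these data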
ABHD4 confirm – ABHD4 (mouse) inhibition, FP confirmation. shares compounds with ABHD4 inh. purified mABHD4, FP-Rh probe fluorescence polarization. inhibition, % at 8.92 µM. 55% of 1,800 active. AID 720658;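 active = mean inhibition across replicates above the hit cutoff set in the primary screen, cut at about 30% in these data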
Of the large screens only hits and unclear results are named; the others gave an inactive call (follow-up assays come after a bar, where shown); ! = not active in a repeat. Compounds with a hit are over-represented: about 2.2% of the library has one in this group of screens.

CC(C)C(=O)N(c1cc2sc(=O)oc2c2ccccc12)S(=O)(=O)c1cccs1	ABHD4 inh 42.1 | ABHD4 confirm inactive
CCCCCCSc1cc(-c2nc3ccc(C)cn3c2NCc2ccccc2)ccc1OC	ABHD4 inh 40.4 | ABHD4 confirm 46.8
C[C@H]1CN([C@@H](C)CO)S(=O)(=O)c2ccc(Br)cc2O[C@H]1CN(C)Cc1ccccc1	ABHD4 inh 75.4 | ABHD4 confirm inactive
CCC(C)N(c1nc(C)nc2c1nnn2Cc1ccccc1)C(C)CC (configuration not stated)	none (no result: TCR CD3 inh, HTRA1 inhibitor)
N#C/C(C(N)=O)=c1/ccc2c(c1)N1C3=C(CCCC3)CC3CCCCC31N=2 (configuration not stated)	ABHD4 inh 49 (no result: HTRA1 inhibitor) | ABHD4 confirm 49
CCOC(=O)c1ccc(NC(=O)C(C)N2C(=O)c3ccccc3C2=O)cc1 (configuration not stated)	none
OCCNc1c2ccccc2nc2c(F)c(F)c(F)c(F)c12	none
COc1ccccc1CCNC(=O)c1ccc(Br)s1	ABHD4 inh 118 | ABHD4 confirm inactive
COc1ccccc1-c1ccc(OCCCN2CCC(C(O)(c3ccccc3)c3ccccc3)CC2)cc1	none (no result: HTRA1 inhibitor)
Cc1ccc(Cn2cc(CN3CC=CS3(=O)=O)nn2)cc1	none (no result: TCR CD3 inh, HTRA1 inhibitor)
O=C(NN1C(=O)/C(=C/c2ccc(O)c([N+](=O)[O-])c2)SC1=S)c1ccccc1Cl	ABHD4 inh 49 | ABHD4 confirm 37
CCN(CC)S(=O)(=O)c1ccc(O)c(C(=O)OCC(=O)N2c3ccccc3CC2C)c1 (configuration not stated)	ABHD4 inh 56 | ABHD4 confirm 58
Cc1cc(=O)[nH]c(/N=C(\N)Nc2ccc3c(c2)OCCO3)n1	none
CCOC(=O)C(CC1=CS(=O)(=O)c2ccc(Cl)cc21)(NC(C)=O)C(=O)OCC	none
CCC(=O)NCC[C@@H]1CCc2ccc3c(c21)CCO3	none (no result: TCR CD3 inh, HTRA1 inhibitor)
Cc1ccc(S(=O)(=O)N/N=C/c2ccc(O)c(O)c2)cc1[N+](=O)[O-]	ABHD4 inh 40.3 | ABHD4 confirm inactive
CCC(C)Sc1cccc(-c2nc3ccc(C)cn3c2NCc2ccccc2)c1 (configuration not stated)	ABHD4 inh 35.9! | ABHD4 confirm 32.2
Fc1ccccc1N1CCN(c2nc(-c3cccs3)nc3ccccc23)CC1	ABHD4 inh 32.8 | ABHD4 confirm inactive
COC(=O)C(=O)C1CCc2c(Cl)cc(OC)c(OC)c2C1=O (configuration not stated)	ABHD4 inh 52 | ABHD4 confirm inactive
Cc1ccccc1NC(=O)Cc1nc(COC(=O)c2cc([N+](=O)[O-])ccc2N)cs1	ABHD4 inh 62 | ABHD4 confirm 126
CCCCC#Cc1ccccc1COC[B-](F)(F)F	ABHD4 inh 75 (no result: HTRA1 inhibitor) | ABHD4 confirm 75
CCOC(=O)COc1ccc(/C=C2/C(=O)NN(c3ccc(F)cc3)C2=O)cc1OC	none
Cc1cccc2nc(-c3ccccc3)c(-c3ccc(CN4CCC(n5cc(-c6ccccc6)[nH]c5=O)CC4)cc3)nc12	none (no result: HTRA1 inhibitor)
N[C@@H](Cc1cc(I)c(O)c(I)c1)C(=O)O	ABHD4 inh 51 | ABHD4 confirm 80
C(=C\c1ccccc1)/CSc1nnc(Cc2cccs2)n1-c1ccccc1	none (no result: TCR CD3 inh, HTRA1 inhibitor)
Cc1ccc(C)c(N2CCN(C(C(=O)NC3CCCC3)c3ccco3)CC2)c1 (configuration not stated)	none (no result: HTRA1 inhibitor)
CNC[C@H](Cc1ccccc1)NC[C@@H](Cc1cccc2ccccc12)NCCc1ccc(C)cc1	ABHD4 inh 49 | ABHD4 confirm 49
O=C(CCN1C(=O)C2C3C=CC(C3)C2C1=O)NC1CCCCC1 (configuration not stated)	ABHD4 inh 88 | ABHD4 confirm inactive
O=C(Nc1ccccc1)OC1CC2CC1[C@H]1CCCCN1[C@H]2Cc1ccccc1 (some centres not stated)	none (no result: TCR CD3 inh, HTRA1 inhibitor)
COc1cccc(C(C(=O)NC2CCCC2)N2CCN(c3cc(C)ccc3C)CC2)c1OC (configuration not stated)	ABHD4 inh 47.9 (no result: HTRA1 inhibitor) | ABHD4 confirm inactive
COC[C@@H]1CCCN1c1ccc2c(c1)O[C@H]1CCN(C1)S2(=O)=O	none (no result: TCR CD3 inh, HTRA1 inhibitor)
COC(=O)c1cc2c(c3c4cc(OC)ccc4n(S(=O)(=O)c4cccc(C)c4)c13)C(=O)N(Cc1ccccc1OC)C2	none (no result: HTRA1 inhibitor)
COC(=O)[C@]12C[C@H](CC(=O)N3CCN(C(=O)C4CC4)CC3)C(=O)N(Cc3ccco3)C1=C[C@H](C(C)(C)C)O[C@@H]2C	none (no result: TCR CD3 inh, HTRA1 inhibitor)
Nc1c(-c2ccc(C(F)(F)F)cc2)nc2ncccn12	ABHD4 inh 38 (no result: HTRA1 inhibitor) | ABHD4 confirm inactive
CC(C)CNC(=O)OCc1cn(Cc2ccc(Cl)cc2)nn1	none (no result: TCR CD3 inh, HTRA1 inhibitor)
Cc1cc(C)nc(OC(C(=O)O)C(OCCC(C)C)(c2ccccc2)c2ccccc2)n1 (configuration not stated)	ABHD4 inh 35 | ABHD4 confirm 47
Cc1cccc(-c2nnc(SCC(=O)Nc3ccc(OCc4ccccc4)cc3)n2Cc2ccco2)c1	none (no result: TCR CD3 inh, HTRA1 inhibitor)
Cc1cc(C(c2ccc(C)o2)c2ccc(C)o2)c(O)c([N+](=O)[O-])c1	ABHD4 inh 44 | ABHD4 confirm inactive
CCN(CC)c1ccc(/C=N/Nc2nc3ccccc3[nH]2)c(O)c1	ABHD4 inh 30.9, SIAE inh 28.4 | ABHD4 confirm 80.1
COc1ccc(CCC(=O)Nc2nc3c(s2)CN(C)CC3)cc1OC	ABHD4 inh 89 | ABHD4 confirm inactive
CC(C)CCNC(=O)c1ccc2c(SCC(=O)O)c3c(nc2c1)CCC3	ABHD4 inh 46 | ABHD4 confirm inactive
O=C(O)c1cccc(Nc2nc(-c3cc4ccccc4oc3=O)cs2)c1	ABHD4 inh 30.1 | ABHD4 confirm 49.5
COCc1cc(N2CCN(C(=O)OC(C)(C)C)C[C@@H]2C)ccc1N1CCS(=O)(=O)CC1	none (no result: HTRA1 inhibitor)
COc1ccc2c(COC(=O)CC3Sc4ccccc4NC3=O)cc(=O)oc2c1 (configuration not stated)	none
C[C@@H]1CN([C@@H](C)CO)C(=O)c2cc(Br)cnc2O[C@@H]1CN(C)Cc1ccccn1	none (no result: HTRA1 inhibitor)
C(=C\c1ccccc1)/CSc1nnc(COc2ccccc2)n1Cc1ccco1	none (no result: TCR CD3 inh, HTRA1 inhibitor)
O=C(Nc1ccccc1F)NC1CCN(Cc2nnnn2Cc2ccc(F)cc2)CC1	none
COC(=O)c1c(C)oc2c1cc(NS(=O)(=O)c1ccc(C(=O)O)cc1)c1ccccc12	ABHD4 inh 34.4 | ABHD4 confirm inactive
Cc1cc(C(C)(C)CC(C)(C)C)ccc1OCCOCC[N+](C)(C)Cc1ccccc1	ABHD4 inh 35.7 | ABHD4 confirm 45.4
Nc1c(C(=O)N2CCOCC2)sc2nc(N3CCOCC3)c3c(c12)CCCC3	none
Cc1cc(=O)oc2cc(OCC(=O)Nc3ccccc3C(=O)O)ccc12	ABHD4 inh 35 | ABHD4 confirm 39
Cc1ccc(CN(C)C[C@H]2OCc3cnnn3CCCC(=O)N([C@H](C)CO)C[C@@H]2C)cc1	none (no result: HTRA1 inhibitor)
Cc1ccc(-c2cc(C(=O)NN=Cc3cc(Br)ccc3O)[nH]n2)cc1C	none (no result: TCR CD3 inh, HTRA1 inhibitor)
